What was measured:
[1] = folding enthalpy; higher = less favourable; fluorescence melt of hairpins on a sequencing array, two-state fit; conditions: sodium 0.088 M
Outline: (§1)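 Folding enthalpy and melting temperature come from bootstrapped two-state fits to Cy3 fluorescence of library hairpins carrying annealed Cy3 and quencher oligos on a sequenced MiSeq flow cell. Imaging was done in 50 mM Na-HEPES pH 8.0, 25 mM NaCl, stepping by 2.5 °C up to 60 °C, and signals were normalised to pre-quench Cy3 and to control constructs. Results of four replicates were combined by inverse variance, and fitted temperatures were raised by 9.35 °C to match UV melts.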

[2] = melting temperature; fluorescence melt of hairpins on a sequencing array, two-state fit, raised by 9.35 °C to match UV melts; conditions: sodium 0.088 M
Outline: as §1

Sequence | folding enthalpy [1] [kcal/mol] | Tm [2] [°C]
GAAAACGAAAGTTGATTC ((((((....)))..))) | -17.8 | 33.6
GTGGCGGCGAAAGCCCAC (((..(((....)))))) | -15 | 54
GTCAAGCGAAAGCTAGAC (((.(((....))).))) | -25.6 | 52.8
ATCCTGAAAAGGAT (((((....))))) | -18.9 | 45.2
GTAATGTCGAAAGACTAC (((..(((....)))))) | -11.7 | 28.8
GGCCTCCGAAAGGACGCC (((.(((....))).))) | -37.2 | 53.6
GGCAATTCGAAAGAAGCC (((..(((....)))))) | -24.7 | 37.8
GTGGATGGAAACGTCCAC (((((.(....).))))) | -47.6 | 53
GCTATGCCGAAAGGCAGC (((..(((....)))))) | -12.1 | 40.2
GCAGAGGGAAACCTCTAC (.(((((....))))).) | -14.7 | 35.2
GTACTAGGAAACTGGTAC ((((.((....)).)))) | -31.4 | 42.2
GTCGCTGGAAACAGCAAC ((.((((....)))).)) | -15 | 41.7
GCTACGCGAAAGCCGAGC (((..((....))..))) | -15.6 | 43.4
GATAGAGGAAACTCTGTC ((.((((....)))).)) | -32.1 | 38
GCTACGGGAAACCGCAAC (.(.(((....))).).) | -9.56 | 24.1
GTGAACGGAAACGCTCAC ((((.((....)).)))) | -31.5 | 47.6
GATTTGGGAAACTAAATC (((((.(....).))))) | -26.6 | 36.6
GCAAGCCGAAAGGCTGC (((.(((....)))))) | -18.8 | 68.5
GGTGCGGGAAACTGCACC (((((.(....).))))) | -40.6 | 63.1
GATCAAGTATTTGATC ((((((....)))))) | -37.8 | 50.3
GTTACTGGAAACGGTAAC (((((.(....).))))) | -32.2 | 43.9
GCTATGGCGAAAGCCAGC (((..(((....)))))) | -11.2 | 42.6
GCCACGCGAAAGCGGTGC ((..(((....)))..)) | -13.3 | 50.1
GCGGGAGCCCGC ((((....)))) | -20 | 56

Sequence | folding enthalpy [1] [kcal/mol] | Tm [2] [°C]
GCGGAGGCCGC ((((...)))) | -18 | 58.9
GATGAGGGAAACTTCATC (((((.(....).))))) | -25 | 37.1
GATCTACCTTAGATC ((((((...)))))) | -32 | 39.1
GTTCGCGGAAACGCGGAC ((.((((....)))).)) | -26.6 | 60.7
GCGAGTGGAAACACTCAC (.(((((....))))).) | -14 | 45.7
GATACGGGAAACTGTATC (((((.(....).))))) | -37.1 | 43.8
GCCCACCGAAAGGTAGGC (((.(((....))).))) | -38 | 55.5
GGTCTCGAAAGAGTCACC ((((((....)))..))) | -14.6 | 31.3
GCTTTGCGAAAGCAGGGC ((..(((....)))..)) | -20.1 | 47
GCAGCGTCGAAAGACTGC (((..(((....)))))) | -14 | 44.4
GTATGCGGAAACGCATAC (((((((....))))))) | -33.5 | 68.2
GCGAAAGTCGC ((((...)))) | -16.6 | 43.8
TTGTGGAAACACAA (((((....))))) | -19.7 | 40.4
GATCCCCAATGGGATC ((((((....)))))) | -34.5 | 59.7
GTCCTGGGAAACTGGGAC ((((..(....)..)))) | -26.5 | 44.8
GTCCACGGAAACGCGGAC ((((.((....)).)))) | -45.8 | 53.8
GCGTCCTTACGC ((((....)))) | -23.6 | 53.6
CGTCTTCGGAAACGAACG (((..(((....)))))) | -11.3 | 29.8
GCACGCGAAAGCGCTTGC ((((((....)))..))) | -13.3 | 42.8
GTGACCCCGAAAGGGCAC (((..(((....)))))) | -24.9 | 50.8
GAGTACGGAAACGTGTTC ((..(((....)))..)) | -10.5 | 22.2
GCGGTCGCCCGC ((((....)))) | -18.6 | 56.7
GATCGGGGAAACTCGGTC ((.((.(....).)).)) | -28.3 | 38
GCAAACGAAAGTTCTTGC ((((((....)))..))) | -10 | 31.7

Sequence | folding enthalpy [1] [kcal/mol] | Tm [2] [°C]
GGAAGCCGAAAGGCGTCC (((.(((....))).))) | -14.6 | 61.6
GGAACGCGAAAGCGCTCC (((.(((....))).))) | -28.2 | 55.8
GGTCATGGAAACATGGTC (..((((....))))..) | -17.6 | 32.7
GCGGCCGACCGC ((((....)))) | -26.7 | 57.6
GGAAACGAAAGTTGATCC ((((((....)))..))) | -14.5 | 29.3
GCTACCGCGAAAGCGAGC (((..(((....)))))) | -11.5 | 35.9
GCGGTGGGAAACTGCCGC ((((..(....)..)))) | -41.6 | 56.6
GCCGACCGAAAGGTAGGC (((.(((....))).))) | -37.5 | 69.3
GCCCCGCGAAAGCTTGGC (((..((....))..))) | -19.9 | 43.1
GGTGTCGAAAGACAACC ((((((....))).))) | -26.1 | 55.7
GATGTGGGAAACTACATC (((((.(....).))))) | -36.5 | 44.9
GTCAGCCGAAAGGCGGAC (((.(((....))).))) | -33.1 | 68
GGTCTAGGAAACTAGATC (.(((((....))))).) | -29.8 | 40.3
GATCTAGGAAACTAGACC (.(((((....))))).) | -14.8 | 29.3
GTCGTTCCGAAAGGAGAC (((..(((....)))))) | -22 | 35.1
GACCCCCGAAAGGGGTC (((.(((....)))))) | -19.9 | 67.5
GGGATCGAAAGATACCC ((((((....))).))) | -21.2 | 51.6
GGTCATCGAAAGATACC (((.(((....)))))) | -24.2 | 38.4
GCGATATGTCGC ((((....)))) | -26.4 | 55
TCGTGGAAACACGA (((((....))))) | -18.3 | 53.7
GTTGAGCGAAAGCTAAAC (((.(((....))).))) | -26.5 | 48
GGTCAAGCGAAAGCTACC (((..(((....)))))) | -17.8 | 34.8
GATCGGGCTCCCGATC ((((((....)))))) | -40.6 | 58.5
GATTGAGGAAACTTGATC (((..((....))..))) | -7.66 | 22.4

Sequence | folding enthalpy [1] [kcal/mol] | Tm [2] [°C]
GACTCGGAAACGAGTC ((((((....)))))) | -32.8 | 66.4
GTAATCCGAAAGGAATAC (((.(((....))).))) | -26.2 | 40.6
GCTGTTCGAAAGAAGAGC (((.(((....))).))) | -37.2 | 50.6
GCAGAAGAAATTCTGC ((((((....)))))) | -32.6 | 52.9
GCGTGCTCACGC ((((....)))) | -25 | 58.6
GTGGTGGGAAACTACCGC (.(((.(....).))).) | -28.4 | 42.7
GGCAACGGAAACGTTGTC (.(((((....))))).) | -39.2 | 55.9
GGTCCAGAAATGGACC ((((((....)))))) | -46 | 64
GAGTCTGGAAACAGGCTC (((.(((....))).))) | -44 | 52.2
AGGCTGAAAAGCCT (((((....))))) | -16.9 | 62.6
GCGGTTGCCGC ((((...)))) | -21.2 | 56.6
GTTCCACGAAAGTGAAC (((.(((....)))))) | -17.7 | 41.8
GAAACCGAAAGGTCTTC ((((((....))).))) | -19.4 | 40.4
GCGCAAACGAAAGTTCGC (((..(((....)))))) | -22.6 | 46.7
GTTGGGGGAAACCTCGAC ((.(.((....)).).)) | -23.5 | 34.7
GATCTTACATAAGATC ((((((....)))))) | -35.9 | 43.1
GCGTTCGACGC ((((...)))) | -23.7 | 53.8
GTGCACCCGAAAGGGCAC (((..(((....)))))) | -23.9 | 52.1
GGTGCTCGAAAGAGAACC (((.(((....))).))) | -48.3 | 54.1
GATCGGTATCCGATC ((((((...)))))) | -40.8 | 57.4
GATCGTTTGGACGATC ((((((....)))))) | -44.5 | 56.3
